Bioassay records deposited in PubChem by several laboratories.
eIF4E 4G PPI – eIF4E/eIF4G interaction inhibition in translation initiation; 220,000 compounds, 0.37% hits; inhibition, % at 21.7 µM; P63073+Q04637; TR-FRET eIF4E-eIF4GI(517-606) binding, 2 h; AID 782;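 note: 0% = full FRET control wells and 100% = background wells lacking eIF4GI fragment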
14-3-3 Bad PPI – disrupts binding of bovine 14-3-3 zeta to phospho-Bad peptide | P63103 | TR-FRET 14-3-3zeta/Dy647-pBad peptide displacement, 1 h | inhibition, % at 21.7 µM | 220,000 compounds, 0.71% hits;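 active = inhibition above about 70%, limit read from the data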;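 note: 0% = full 14-3-3 plus peptide FRET controls and 100% = background without 14-3-3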
Diaph act CS – counter-screen for diaphorase-based assays: diaphorase activators and chemical reducers; Diaphorase/resazurin coupled assay, resorufin fluorescence, 16 min; stronger effect = higher value; 1 = vehicle wells, 0 = NADH-free wells; activation factor at 20 µM; 190,000 compounds, 0.005% hits; AID 1229;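 active = diaphorase activity raised at least twofold by the compound at 20 µM; inactive = activation factor below 2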
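Material: Purified diaphorase enzyme from Clostridium kluyveri | Buffer or medium: 50 mM HEPES pH 7.4 with 4.542 mM MgCl2, 0.005% Tween 20 | Times: 16 min enzyme reaction, ambient temperature | Signal: Red resorufin fluorescence at 544/590 nm excitation/emission | Measure: Increased resorufin signal from activators or reducing compounds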
Hck-Nef inh – inhibitors of human Hck kinase activated by Nef | P08631 | Recombinant Hck-YEEI plus Nef, Z-Lyte FRET kinase assay | inhibition, % at 20 µM | 220,000 compounds, 0.68% hits | AID 463187;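 active = Hck-Nef kinase inhibition above about 50%, limit read from the data; inactive = inhibition below that limit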;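 note: 0% = DMSO with Hck plus Nef and 100% = Hck alone without Nef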
Target sequence (P08631 whole entry, looked up): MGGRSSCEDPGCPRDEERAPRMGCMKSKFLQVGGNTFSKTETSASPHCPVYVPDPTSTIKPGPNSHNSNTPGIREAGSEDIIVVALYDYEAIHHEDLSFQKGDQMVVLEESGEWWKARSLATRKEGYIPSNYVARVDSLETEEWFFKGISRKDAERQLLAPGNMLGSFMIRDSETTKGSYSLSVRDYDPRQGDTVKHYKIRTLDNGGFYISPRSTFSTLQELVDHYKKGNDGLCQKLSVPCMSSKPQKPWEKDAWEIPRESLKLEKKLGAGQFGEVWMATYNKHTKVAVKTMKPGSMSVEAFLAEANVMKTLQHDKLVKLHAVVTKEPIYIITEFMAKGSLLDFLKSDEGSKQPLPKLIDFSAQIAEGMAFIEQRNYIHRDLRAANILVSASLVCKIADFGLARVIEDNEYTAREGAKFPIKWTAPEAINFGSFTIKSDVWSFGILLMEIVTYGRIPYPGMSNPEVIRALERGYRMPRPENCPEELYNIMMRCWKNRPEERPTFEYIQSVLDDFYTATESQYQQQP
NCF1 inh – inhibitors of human p47phox binding | P14598 | p47phox/p22phox peptide binding, fluorescence polarization, 2 h | inhibition, % at 24.7 µM | 220,000 compounds, 0.53% hits | AID 1274;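 note: 0% = p47phox with labelled peptide and 100% = labelled peptide alone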
* hit, by the source's call; / = no result given; [ ] = another dose, or the depositor's remark. A selection: hits, their analogues and other compounds. The true share with any hit is near 2%.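 Rule for the calls, unless noted: active = inhibition above about 30% (limit read from the data); inactive = the rest.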

SMILES | eIF4E 4G PPI | 14-3-3 Bad PPI | Diaph act CS | Hck-Nef inh | NCF1 inh
O=C(c1cccc(Cl)c1)N1CCN(Cc2ccccc2F)CC1 | 4 | 84* | 0.8 | 1 | 4
COCCn1c(C)cc(C2=NNC(=Nc3ccc(Cl)cc3Cl)SC2)c1C | -10 | 72* | 0.8 | 0 | -38
COC(=O)C(Cc1ccccc1)NC(=O)c1cc(S(=O)(=O)N(C)C)ccc1Cl (configuration not stated) | 2 | -13 | 0.9 | 19 | 8
O=c1c2ccccc2[nH]c2ccccc12 | 4 | -14 | 0.9 | 144* | -1
O=C(c1c[nH]c2ccc(S(=O)(=O)N3CCOCC3)cc2c1=O)N1CCCC1 | 3 | -2 | 1 | 0 | 3
Cc1ccc(C)c(NC(=O)CSc2nnc(C)c(=O)n2N)c1 | 0 | 0 | 0.9 | -1 | -4
O=C(N/N=C/c1ccc(OC(=O)c2cccs2)cc1)c1cccc(F)c1 | -44 | 72* | 0.9 | 2 | -28
Cc1nc(SCc2c(F)cccc2Cl)n[nH]1 | -6 | 85* | 0.9 | 1 | -8
CCN(CC)c1ccc(NC(=O)Cn2c(C(C)NC(=O)c3ccccc3)nc3ccccc32)cc1 (configuration not stated) | 0 | 60 | 1 | 15 | 39*
O=S(=O)(NCc1ccccc1)c1ccc(Br)c2nsnc12 | -1 | -1 | / | 21 | 4
Cc1cc(S(=O)(=O)NCc2ccccc2)ccc1OCC(=O)NCC1CCCO1 (configuration not stated) | 2 | -6 | 0.9 | -12 | -7
Cc1ccc(CNC(=O)CCC2CCCN(C(=O)c3ccc4c(c3)OCO4)C2)o1 (configuration not stated) | 0 | -9 | 0.9 | -11 | -54
O=C(CSc1ccsc1[N+](=O)[O-])Nc1cccc(F)c1 | 50* | 51 | 0.6 | 32 | -11
Cc1ccc(C(=O)NC(=O)OCCn2c(C)cnc2[N+](=O)[O-])cc1 | 1 | 74* | 1 | 19 | 10
COc1ccc(C(=O)N2CCCC2)cc1S(=O)(=O)N1CCOCC1 | 7 | -5 | 1 | -8 | -5
S=C(Nc1ccccn1)NC1CCCCC1 | 94* | -2 | / | -3 | 4
Oc1oc(-c2ccccc2Br)nc1C=Nc1ccc(Br)cn1 | 19 | 76* | 1.1 | 24 | 23
C/C=C/c1ccc(OCCCn2cncn2)c(OC)c1 | 15 | 74* | 0.8 | 2 | 5
Nc1cc(C(=O)O)ccc1Nc1ccc(F)c(F)c1 | 1 | 2 | 0.8 | 0 | 30*
Cc1nc(C)c(-c2csc(Nc3cccc(O)c3)n2)s1 | -3 | -7 | 0.8 | 51* | -18
Cc1ccc(O)c(NC2=C(Cl)C(=O)N(Cc3ccccc3)C2=O)c1 | 31* | 35 | 0.5 | -35 | -12
Cc1ccc(S(=O)(=O)n2nc(OC(=O)c3ccco3)cc2N)cc1 | 6 | 28 | / | 3 | 1
Cc1ccc(-n2nnnc2SCC#N)cc1 | -1 | 71* | 0.9 | -52 | -12
CC(C)(C)NC(=O)NC(=O)CN1CCN(c2ccccc2)CC1 | 3 | -8 | 1 | 18 | -6
CCOc1ccc(-c2[nH]ncc2-c2ccc(OC)c(OC)c2)c(O)c1 | -1 | -7 | 0.9 | 0 | -15
SMILES | eIF4E 4G PPI | 14-3-3 Bad PPI | Diaph act CS | Hck-Nef inh | NCF1 inh
O=C(O)Cn1c(-c2cscn2)nc2ccccc21 | 8 | 72* | 0.8 | 2 | -3
CC(C)CCn1nnnc1C(c1ccc(F)cc1)N1CCN(C(=O)c2ccco2)CC1 (configuration not stated) | 8 | 83* | 0.9 | 3 | -1
COc1ccc(-n2c(SCC(=O)N3CCc4ccccc43)nnc2-c2c[nH]c3ccccc23)cc1 | 9 | 78* | 0.9 | 41 | 52*
CCn1c(-c2ccccc2O)n[nH]c1=S | 0 | -13 | 0.7 | 2 | 33*
O=C(COC(=O)c1ccccc1)NCCC1=CCCCC1 | -2 | -7 | 0.9 | 23 | -8
CC(C)c1ccc(/C=C2\CC/C(=C\C=N\N(C)C)C2=O)cc1 | -14 | -6 | 0.9 | 3 | 76*
O=C(O)c1cc([N+](=O)[O-])ccc1C(=O)Nc1ccccc1 | 9 | 27 | 1 | -2 | -7
CCCCSc1nnc(CCC)n1N | 1 | -2 | 1 | 0 | -15
CCOc1ccccc1OCc1nn2c(COc3ccccc3)nnc2s1 | 32* | -8 | 0.8 | 1 | -16
NS(=O)(=O)c1ccc(N=C2C(=O)Nc3ccccc32)cc1 | -5 | 3 | / | 12 | -12
CC1CC(C)(C)NC(=S)N1CC(=O)N1CCN(Cc2ccc3c(c2)OCO3)CC1 (configuration not stated) | 3 | -3 | 0.9 | 24 | -6
COc1cccc(Nc2nc3cc(OC)ccc3cc2C#N)c1 | 3 | -2 | 0.9 | -9 | -3
CSc1nnc(C)c(=O)n1COC(=O)COc1ccc(Cl)cc1Cl | -8 | -9 | 0.8 | 28 | 48*
CCOC(=O)c1c(CN2CCN(C)CC2)oc2ccc(OC)cc12 | 18 | 79* | 0.9 | 1 | 2
Cc1ccc(C(=O)c2coc3ccc(O)c(Cl)c23)cc1 | / | / | 0.8 | -15 | 6
Cc1ccccc1NC(=O)c1c(C)[nH]c(=S)c(C#N)c1-c1ccc(Cl)cc1 | -2 | -8 | / | -2 | -10
CSCC[C@@H](C(=O)O)N1Cc2ccccc2C1=O | 6 | 81* | 0.8 | 0 | 2
O=C(COC(=O)c1ccccc1NC(=O)C1CC1)c1ccc2c(c1)OCCO2 | 3 | 71* | 0.6 | -1 | -7
COc1cccc(OC)c1OCCCCN1CCCC1 | -4 | 74* | 0.9 | 0 | 0
CCOc1ccc(NC(=O)Cn2nnc(-c3ccccc3F)n2)cc1 | 0 | 0 | 0.9 | 12 | 5
CC(=O)NC(N(C#N)c1nc(Cl)nc(N(C)C)n1)C(Cl)(Cl)Cl (configuration not stated) | -1 | 4 | / | 12 | -7
NC(=O)CSc1nc2c(sc3ccccc32)c(=O)n1CCCC(=O)NCC1CCCO1 (configuration not stated) | 11 | 10 | / | 11 | -1
CCc1nc(NCc2ccco2)c2oc3ccccc3c2n1 | -8 | 81* | 0.9 | 1 | -28
O=C(/C=C/c1ccc(O)c(O)c1)O[C@H](Cc1ccc(O)c(O)c1)C(=O)O | 16 | 61 | / | 52* | -29
CCN1c2ccccc2N(C)C1(C)c1ccccc1 (configuration not stated) | 43*[fluorescence artefact?] | 34 | 0.4 | -2 | 63*
COCCN(C(=O)C1CCC1)c1nnc(-c2cccnc2)s1 | 3 | 0 | 0.9 | 1 | 0
